The results in this text go back to ChEMBL document CHEMBL1255535, “7-O-Arylmethylgalangin as a novel scaffold for anti-HCV agents” (Bioorg Med Chem Lett, 2010).

A short description of data set [1]: Cytotoxicity against human Huh5-2 cells after 3 days by WST-1 assay. It counts as cell-based, Huh-5-2. The gist of the method: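 Huh-5-2 cells seeded at 5 × 10³/well in complete DMEM with G418; serial compound dilutions in DMEM without G418 added 24 h later; cells proliferated 3 days at 37 °C; cell number by WST-1. CC50 = concentration reducing cell proliferation by 50%.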
On the technique in general: Formazan colour is commonly taken as a measure of viable cells.

The next data set has as its system Hepatitis C virus. As to the kind of experiment: Antiviral activity against HCV assessed as inhibition of viral replication by luciferase assay. Type of data set: functional, organism-based, Hepacivirus hominis. Summed up: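 Huh-5-2 replicon cells (5 × 10³/well) seeded in complete DMEM with G418, 24 h at 37 °C (5% CO2), then medium refreshed with G418 and compounds added from DMSO stock; 4 days at 37 °C; luciferase activity read by Steady-Glo. EC50 = concentration inhibiting HCV RNA replication by 50%, averaged from triplicate determinations; IFN-α as positive control.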

The nature of data set [2]: Selectivity index, ratio of CC50 for human Huh5-2 cells to EC50 for HCV. More on the design: species or system Huh-5-2. Summed up:
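Selectivity index computed as CC50 (Huh-5-2 proliferation, WST-1, 3 days) divided by EC50 (replicon luciferase, 4 days), both from the same Huh-5-2 cell line.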

In turn, `COc1ccc(COc2cc(O)c3c(=O)c(O)c(-c4ccccc4)oc3c2)cc1` had a cytotoxic concentration (CC50) at 72 h in data set [1] of over 100 µM. Also, the EC50 in the data set on Hepatitis C virus worked out at 38 µM.
For `Cc1ccc(COc2cc(O)c3c(=O)c(O)c(-c4ccccc4)oc3c2)cc1`, the cytotoxic concentration (CC50) at 72 h in data set [1] turned out to be 88 µM. The “Selectivity Index” value in data set [2] was 14.7. In the data set on Hepatitis C virus, the half-maximal effective concentration (EC50) amounted to 6 µM.
In turn, `O=c1c(O)c(-c2ccccc2)oc2cc(OCc3cccc(Br)c3)cc(O)c12` displayed a half-maximal cytotoxic concentration (CC50) at 72 h in data set [1] of over 100 µM. Also, the half-maximal effective concentration (EC50) in the data set with Hepatitis C virus is 37 µM.
Turning to `N#Cc1ccc(COc2cc(O)c3c(=O)c(O)c(-c4ccccc4)oc3c2)cc1`, the half-maximal cytotoxic concentration (CC50) at 72 h in data set [1] stood at 94 µM. Further, in data set [2], the “Selectivity Index” value is reported as 4.9. Also, the EC50 in the data set with Hepatitis C virus was found to be 19 µM.
The compound `O=c1c(O)c(-c2ccccc2)oc2cc(OCc3ccc(Cl)cc3)cc(O)c12` returned a CC50 at 72 h in data set [1] of over 100 µM. Also, the EC50 with Hepatitis C virus amounted to 8 µM.
Take `N#Cc1ccc(-c2oc3cc(OCc4ccc(Cl)cc4)cc(O)c3c(=O)c2O)cc1`: in data set [1], it took 67 µM to reach half-maximal cytotoxicity (CC50 at 72 h). In addition, the “Selectivity Index” value in data set [2] was 74.4. The EC50 in the data set on Hepatitis C virus is 0.9 µM.
Turning to `O=C(O)/C(O)=C/C(=O)c1cccc(NCc2ccc(Cl)cc2)c1`, the EC50 with Hepatitis C virus came to 0.82 µM.
In data set [1], `COc1ccc(-c2oc3cc(OCc4ccc(Cl)cc4)cc(O)c3c(=O)c2O)cc1` came in with a CC50 at 72 h of 64 µM. Further, the “Selectivity Index” value in data set [2] is on record as 10.7. In addition, the concentration for a half-maximal effect (EC50) in the data set on Hepatitis C virus is 6 µM.
For `N#Cc1ccccc1COc1cc(O)c2c(=O)c(O)c(-c3ccccc3)oc2c1` the same measures were 22 µM, 0.6 and 39 µM.
Compound `O=c1c(O)c(-c2ccccc2)oc2cc(OCc3ccc(Br)cc3)cc(O)c12` had a 50% cytotoxic concentration (CC50) at 72 h in data set [1] of over 100 µM. Moreover, the concentration giving a half-maximal response (EC50) in the data set on Hepatitis C virus stood at 6 µM.
In data set [1], `O=c1c(O)c(-c2ccccc2)oc2cc(OCc3cccc([N+](=O)[O-])c3)cc(O)c12` registered a half-maximal cytotoxic concentration (CC50) at 72 h of 76 µM. The “Selectivity Index” value in data set [2] is given as 38. Further, the EC50 with Hepatitis C virus worked out at 2 µM.
With `O=c1c(O)c(-c2ccccc2)oc2cc(OCc3cccc(Cl)c3)cc(O)c12`, the CC50 at 72 h in data set [1] was over 100 µM. In addition, in the data set on Hepatitis C virus, the half-maximal effective concentration (EC50) was determined as 22 µM.
In data set [1], `O=c1c(O)c(-c2ccccc2)oc2cc(OCc3ccc([N+](=O)[O-])cc3)cc(O)c12` showed a cytotoxic concentration (CC50) at 72 h of 93 µM. Moreover, the “Selectivity Index” value in data set [2] was 9.3. Besides, the half-maximal effective concentration (EC50) with Hepatitis C virus was 10 µM.
With `O=c1c(O)c(-c2ccc(C(F)(F)F)cc2)oc2cc(OCc3ccc(Cl)cc3)cc(O)c12`, the CC50 at 72 h in data set [1] stood at 73 µM. Besides, the “Selectivity Index” value in data set [2] amounted to 24.3. Also, the EC50 in the data set with Hepatitis C virus came out at 3 µM.
Taken in the same sequence, the figures for `O=c1c(O)c(-c2ccccc2)oc2cc(OCc3ccccc3[N+](=O)[O-])cc(O)c12` were 32 µM, 1.3 and 25 µM.
As to `O=c1c(O)c(-c2ccccc2)oc2cc(OCc3ccccc3Br)cc(O)c12`, the cytotoxic concentration (CC50) at 72 h in data set [1] is over 100 µM. Further, in the data set on Hepatitis C virus, the concentration giving a half-maximal response (EC50) was determined as 10 µM.
For `N#Cc1cccc(COc2cc(O)c3c(=O)c(O)c(-c4ccccc4)oc3c2)c1`, it took 72 µM to reach half-maximal cytotoxicity in data set [1] (CC50 at 72 h). In addition, the “Selectivity Index” value in data set [2] is 24. Also, the EC50 in the data set on Hepatitis C virus is 3 µM.
For `Cc1cccc(COc2cc(O)c3c(=O)c(O)c(-c4ccccc4)oc3c2)c1` the same measures were 35 µM, 1.3 and 27 µM.
In the case of `Cc1ccccc1COc1cc(O)c2c(=O)c(O)c(-c3ccccc3)oc2c1`, the CC50 at 72 h in data set [1] came to 17 µM. Further, the “Selectivity Index” value in data set [2] was determined as 2.4. Moreover, the EC50 in the data set on Hepatitis C virus is 7 µM.
`COc1ccccc1COc1cc(O)c2c(=O)c(O)c(-c3ccccc3)oc2c1` returned a CC50 at 72 h in data set [1] of over 100 µM. Besides, the half-maximal effective concentration (EC50) with Hepatitis C virus was 53 µM.
Taken in the same sequence, the figures for `O=c1c(O)c(-c2ccccc2)oc2cc(OCc3ccccc3Cl)cc(O)c12` were over 100 µM and 30 µM.
Taken in the same sequence, the figures for `COc1cccc(COc2cc(O)c3c(=O)c(O)c(-c4ccccc4)oc3c2)c1` were over 100 µM and 15 µM.

One may read the CC50 as the concentration that lowers cell viability or growth by half. A low value points to harm at low concentration. Usually EC50 stands for the concentration needed to bring the measured effect to its halfway point.
